# Counter-ions that a name gives are not always drawn.
# Legend:
# [1] = test system: HIV-1LAI; test: microbe, parasite or virus in culture; format: cell-based; details: Human immunodeficiency virus 1, MT2, 168 h, read-out: IC50 against HIV-1LAI
# [2] = Cytotoxicity assay in PXB cells; format: cell-based; details: human
# [3] = test system: PXB cells; test: Cytotoxicity assay in PXB cells; format: cell-based; details: read-out: CC50 in PXB cells; PXB cells, continuous exposure; mean ± 1 S.D.
# [4] = test system: HBVWT^Ce; test: HBVWT^Ce viremia in infected human-liver-chimeric mice; format: in vivo; details: for reduction of HBVWT^Ce DNA (viremia), day 14: 14 days, average reduction by day 14
# [5] = test system: HBVWT^D; test: microbe, parasite or virus in culture; format: cell-based; details: Hepatitis B virus, HepG2.2.15, read-out: anti-HBV activity IC50
# [6] = test system: HBVETV^R; test: HBVETV^R viremia in infected human-liver-chimeric mice; format: in vivo; details: for reduction of HBVETV^R viremia, day 14: 14 days, average reduction by day 14; for block of HBVETV^R viremia: once-daily peroral 1 mg/kg/day over 14 days, abstract
# How it was run: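 uPA/SCID mice with livers repopulated by human hepatocytes, infected with recombinant ETV-resistant HBV clone (L180M/S202G/M204V). Dosing began 7–14 weeks after inoculation: test compound, ETV or saline given intragastrically at 1 mg/kg once daily for 14 days, n=2–4 per group. Serum HBV-DNA (S gene) measured by real-time PCR. Change from day 0 compared by repeated-measures ANOVA, two-tailed, uncorrected.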
# [7] = format: in vivo, human-liver-chimeric mice; details: 1 mg/kg/day oral, 14 days, HBV-infected mice
# [8] = test system: human DNA polymerases, α, β, and γ; details: ref Nakata et al., 2007; cited from earlier work
# [9] = CC50 in PXB cells, PXB cells, continuous exposure, mean ± 1 S.D.
# [10] = 1 mg/kg/day oral, average reduction by 3 days after start
smiles,measurement,setting,value
"CC(C)OC(=O)[C@H](C)N[P@](=O)(CO[C@H](C)Cn1cnc2c(N)ncnc21)Oc1ccccc1 [TAF, tenofovir alafenamide]",IC50,[1],4 ± 2 nM
same,CC50,[2],5700 ± 1900 nM
"Nc1ccn([C@@H]2CS[C@H](CO)O2)c(=O)n1 [3TC, lamivudine]",IC50,[1],660 ± 150 nM
same,CC50,[2]; [9],> 100000 nM
"N#C[C@]1(CO)O[C@@H](n2cnc3c(N)ncnc32)C[C@@H]1O [CdA, 4’-C-cyano-2’-deoxyadenosine]",IC50,[1],94 ± 4 nM
same,CC50,[2]; [9],5400 ± 1500 nM
"CC(C)(C)C(=O)OCOP(=O)(COCCn1cnc2c(N)ncnc21)OCOC(=O)C(C)(C)C [ADV, adefovir dipivoxil]",IC50,[1],660 ± 200 nM
same,CC50,[2]; [9],71500 ± 19300 nM
"N#C[C@]1(CO)O[C@@H](n2cnc3c(=O)[nH]c(N)nc32)C[C@@H]1O [CdG, 4’-C-cyano-2’-deoxyguanosine]",IC50,[1],0.6 ± 0.1 nM
same,CC50,[2]; [9],370 ± 30 nM
"N#C[C@]1(CO)O[C@@H](n2cc(F)c3c(N)ncnc32)C[C@@H]1O [CdFA, 4’-C-cyano-7-deaza-7-fluoro-2’-deoxyadenosine]",IC50,[1],880 ± 10 nM
same,CC50,[3],55900 ± 5700 nM
same,"reduction of HBVWT^Ce DNA (viremia), day 14",[4]; 1 mg/kg/day oral,0.7 log10 copies/mL
same,"reduction of HBVWT^Ce DNA (viremia), day 3",[4]; [10],0.5 log10 copies/mL
same,block of HBVWT viremia,"[4]; once-daily peroral 1 mg/kg/day over 14 days, abstract",0.7 logs
same,IC50,[5],~26 nM
same,"reduction of HBVETV^R viremia, day 14",[6]; 1 mg/kg/day oral,1.2 log10 copies/mL
same,"reduction of HBVETV^R viremia, day 3",[6]; [10],0.6 log10 copies/mL
same,block of HBVETV^R viremia,[6],1.2 logs
"C=C1[C@H](CO)[C@@H](O)C[C@@H]1n1cnc2c(=O)[nH]c(N)nc21 [ETV, entecavir]",changes in serum human albumin levels,[7],no significant differences
same,IC50,[1],1000 ± 400 nM
same,CC50,[2]; [9],252000 ± 37500 nM
same,"reduction of HBVWT^Ce DNA (viremia), day 14",[4]; 1 mg/kg/day oral,2.2 log10 copies/mL
same,"reduction of HBVETV^R viremia, day 14",[6]; 1 mg/kg/day oral,0.5 log10 copies/mL
same,block of HBVETV^R viremia,[6],only slightly suppressed
"CC(C)OC(=O)OCOP(=O)(CO[C@H](C)Cn1cnc2c(N)ncnc21)OCOC(=O)OC(C)C [TDF, tenofovir disoproxil fumarate]",IC50,[1],30 ± 10 nM
same,CC50,[2]; PXB cells,33400 ± 10900 nM
"C#C[C@]1(CO)O[C@@H](n2cnc3c(N)nc(F)nc32)C[C@@H]1O [EFdA, 4’-ethynyl-2-fluoro-2’-deoxyadenosine]","inhibition of the activity of human DNA polymerases α, β, and γ",[8],little inhibition
